Source: ChEMBL document CHEMBL1122329, “Synthesis and antianxiety activity of (omega-piperazinylalkoxy)indan derivatives” (J Med Chem, 1983)

Legend:
Mus musculus [1] = test: Cataleptogenic action in mice on peroral administration; format: functional; details: po
Procedure, shortened: (§1)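 Six mice per group were dosed orally 1 h before testing. Forepaws were placed on a horizontal steel bar to force an abnormal posture. Holding the posture over 30 s counted as catalepsy. ED50 was the dose giving catalepsy in 50% of animals, with 95% confidence limits.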

Mus musculus [2] = test: Evaluated for hypothermic activity in mice at 30 mg/kg on peroral administration; format: functional; details: route oral
Procedure, shortened: (§2)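 Six mice per group were dosed orally 1 h before testing. Rectal temperature was read with an electronic thermometer. Results are given as degrees of hypothermia (Δt °C) versus an untreated group.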

Rattus norvegicus [3] = test: Evaluated for neuroleptic-like property using anti-methamphetamine test in rats on peroral administration; format: functional; details: po
Procedure, shortened: (§3)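 Groups of six rats were dosed orally, then given methamphetamine 5 mg/kg ip 1 h later. Stereotypy was scored 0–4: sleep/eyes closed 0, motionless/eyes open 1, moving around cage 2, sniffing 3, continuous licking or gnawing 4. ED50 was the dose halving mean score versus controls, with 95% confidence limits.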

Rattus norvegicus [4] = test: Evaluated for neuroleptic-like property using open-field test in rats(increase in ambulation at 3 to 20 mg/kg on peroral administration; format: functional; details: dose mg/kg 3-20, route oral
Mus musculus [5] = test: Anti-morphine activity against the morphine-induced Straub's tail reaction in mice on peroral administration; format: functional; details: po
Procedure, shortened: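 Mice, six per group, dosed orally with test compound 1 h before morphine (20 mg/kg ip); Straub's tail reaction scored as index of morphine CNS stimulation.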

Mus musculus [6] = test: Cataleptogenic action in mice on peroral administration; value may range from 30 to 71; format: functional; details: po; procedure, shortened: as §1
Mus musculus [7] = test: Anti-fighting potency against foot shock induced fighting behavior in mice expressed as % inhibition at 25 mg/kg peroral administration; format: functional; details: route oral
Mus musculus [8] = test: Anti-morphine activity against morphine-induced Straub''s tail reaction in mice expressed as % inhibition at 25 mg/kg peroral administration; format: functional; details: route oral
Procedure, shortened: (§4)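 Six mice per group received test compounds orally 1 h before morphine (20 mg/kg ip). Straub's tail reaction was scored as the index of morphine's CNS stimulant action.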

Mus musculus [9] = test: Evaluated for hypothermic activity in mice at 30 mg/kgo n peroral administration; format: functional; details: dose 30 mg/kg; route oral; procedure, shortened: as §2
Rattus norvegicus [10] = test: Evaluated for neuroleptic-like property using open-field test in rats(increase in ambulation at 3 to 20 mg/kg on peroral administration; value may range from 11.9 to 23.1; format: functional; details: dose mg/kg 3-20, route oral
[11] = Toxicity on peroral administration to mice; format: organism-based; details: mouse, in vivo, po
Procedure, shortened: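 Oral dosing to mice, eight per group; LD50 calculated by Litchfield-Wilcoxon method.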

[12] = Ratio of muscle relaxant action to antifighting effect; format: functional
Procedure, shortened: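 Muscle relaxation was measured by traction test in mice (eight per group), 1 h after oral dosing. Forepaws were placed on a horizontal wire bar 30 cm high. Failure to bring the hind feet onto the wire within 5 s counted as relaxation. This action was set in ratio with the antifighting effect.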

Mus musculus [13] = test: Anti-morphine activity against the morphine-induced Straub''s tail reaction in mice expressed as % inhibition at 25 mg/kg peroral administration; format: functional; details: route oral; procedure, shortened: as §4
Mus musculus [14] = test: Cataleptogenic action in mice on peroral administration; value ranges from 26-93; format: functional; details: po; procedure, shortened: as §1
Rattus norvegicus [15] = test: Evaluated for neuroleptic-like property using open-field test in rats(increase in ambulation at 3 to 20mg/kg on peroral administration; value may range from 8.1 to 13.2; format: functional; details: po
Rattus norvegicus [16] = test: Evaluated for neuroleptic-like property using anti-methamphetamine test in rats on peroral administration; value may range from 20 to 79; format: functional; details: po; procedure, shortened: as §3

SMILES	ED50 (Mus musculus [1])	Delta t (Mus musculus [2])	ED50 (Rattus norvegicus [3])	ED50 (Rattus norvegicus [4])	ED50 (Mus musculus [5])	ED50 (Mus musculus [6])	inhibition in vivo at 25 mg/kg (Mus musculus [7])	inhibition in vivo at 25 mg/kg (Mus musculus [8])	Delta t (Mus musculus [9])	ED50 (Rattus norvegicus [10])	LD50 [11]	Ratio [12]	inhibition in vivo at 25 mg/kg (Mus musculus [13])	ED50 (Mus musculus [14])	ED50 (Rattus norvegicus [15])	ED50 (Rattus norvegicus [16])
CN(C)CCCN1c2ccccc2Sc2ccc(Cl)cc21 [CHLORPROMAZINE]	17 mg/kg	-1.5	15 mg/kg	10.1 mg/kg												
Cc1cc2c(cc1OCCCN1CCN(c3ccccc3)CC1)CCC2.Cl.Cl			> 100 mg/kg		16 mg/kg	56 mg/kg	83%	94%	-2.5 °C	16.6 mg/kg	> 2000 mg/kg	5.41				
Cl.Cl.Fc1ccc(N2CCN(CCCOc3ccc4c(c3)CCC4)CC2)cc1		-5 °C					88%				> 2000 mg/kg	3.73	100%	50 mg/kg	10.3 mg/kg	43 mg/kg
